# FGF22 binding: FGF22 (human) thermal shift binding | AID 651658 | 340,000 compounds, 1.5% hits | activity (Tm shift, normalised), % at 9.99 µM | Q9HCT0 | recombinant FGF22 thermal shift, SYPRO orange fluorescence; percent of sucrose octasulfate shift, DMSO zero;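 active = mean Tm shift, scaled 0 neutral to 100 positive control, at about 1.3% or above, every replicate too, limit read from the data; inconclusive = no clear call, values can overlap the other calls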
# Target sequence (Q9HCT0 whole entry, looked up): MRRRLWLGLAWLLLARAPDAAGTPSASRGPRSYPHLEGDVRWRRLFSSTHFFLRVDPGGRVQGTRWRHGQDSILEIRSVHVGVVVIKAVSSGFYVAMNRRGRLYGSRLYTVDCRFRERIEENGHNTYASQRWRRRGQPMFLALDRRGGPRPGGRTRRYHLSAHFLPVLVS
# F508del corr: correctors of CFTR F508del function in bronchial epithelial cells | CFBE cells, YFP halide quenching; stimulated with forskolin plus potentiator P3; % fluorescence drop versus neutral controls | activity (quench increase), % at 7.58 µM | 350,000 compounds, 0.36% hits;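 active = mean added fluorescence quench of at least 8% versus neutral control, with both replicates also reaching 8%; inconclusive = only one of the mean or replicate conditions met; inactive = mean below 8% and not both replicates reaching 8%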;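 also: cells transiently co-express mutant CFTR-F508del with the halide-sensitive YFP; corrector assay measuring rescue of mutant channel to the surface after 24 h compound exposure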
# S100A4 inh HTS: S100A4-myosin IIA interaction inhibition; S100A4/TAMRA-MyoIIA peptide fluorescence polarization; inhibition, % at 10.7 µM; 360,000 compounds, 0.14% hits;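 active = mean inhibition of at least 70% across replicates, with every replicate also reaching that level; inconclusive = mean inhibition reaches 70% but some replicates fall short; inactive = mean inhibition below 70%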
# Target sequence (P26447 whole entry, looked up): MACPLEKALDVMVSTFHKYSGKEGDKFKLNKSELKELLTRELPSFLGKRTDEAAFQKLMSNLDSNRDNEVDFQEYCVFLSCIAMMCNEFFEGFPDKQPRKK
#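 Material: S100A4 monomer (human). Medium: Calcium-containing HEPES buffer, pH 7.2. Probe or stimulus: labelled myosin peptide probe, 5 nM. Compound dosing: one concentration per compound. Timing: polarization read 5 min after assay mix addition, stable 5–60 min. Benchmarks: DMSO as neutral control, TFP as positive control.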
# HIV Env fusion: HIV envelope-mediated fusion inhibition. inhibition, % at 12.3 µM. 360,000 compounds, 1.1% hits. HeLa-JRFL Env/CEM21 cell fusion, luciferase;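 active = mean replicate inhibition score of at least 50 and every replicate individually at or above 50; inconclusive = only one of the two criteria met; inactive = mean below 50 and not all replicates reaching 50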;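 also: 0% = plate neutral controls and 100% = maraviroc near 300 nM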
# E-sel inducer: E-selectin induction on HUVECs | 260,000 compounds, 0.37% hits | activation, % at 7.58 µM | P16581 | HUVEC E-selectin immunofluorescence imaging; normalized: neutral wells 0, TNF-alpha wells 100;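 active = mean E-selectin-positive cell signal at least 10% of the positive control, reached in at least 60% of replicates, without over 20% cell loss; inconclusive = no rule given, readout overlaps actives, possibly toxicity-flagged; inactive = the rest, including those meeting only one limit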
#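 Read-out basis: % PE-positive cells; Test system: HUVEC primary endothelial cells; Technique: immunofluorescence imaging; Dosing: single-point compound dose.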
# The depositor's hits bear a star; i = inactive; ? = inconclusive; / = no result given; [ ] = another dose, or the depositor's remark. Rows were chosen to be rich in hits. Some 2.7% of all compounds tested hit in one or more screens of this group.
SMILES,FGF22 binding,F508del corr,S100A4 inh HTS,HIV Env fusion,E-sel inducer
C[C@@H]1CCCCO[C@H](CN(C)Cc2ccc(Cl)c(Cl)c2)[C@@H](C)CN([C@H](C)CO)C(=O)c2cc(NS(=O)(=O)c3cccs3)ccc2O1,1.2*,1,3,-6[16.7 µM],0
COc1ccc(NC(=O)N[C@@H]2CC[C@@H](CCn3cc(-c4ccccc4F)nn3)O[C@@H]2CO)cc1,0,0,10,-132[16.7 µM],0
Cc1ccc(C(=O)OCC(=O)N2c3ccccc3NC(=O)C2(C)C)cc1S(=O)(=O)N1CCCCC1,0,-2,-7,59*,0
CSc1ccccc1NC(=O)CO/N=C(\C)c1cc2ccccc2o1,0,/,0,1,/
COc1ccccc1N1CCN(Cc2ccc(O)c3ncccc23)CC1,/,/,/,75*,/
COc1ccc(Cn2c(SCc3ccc(C)cc3)nc3cc(OC)c(OC)cc3c2=N)cc1Cl,/,/,/,122*,/
NC(=O)c1ccsc1NC(=O)COC(=O)CCOc1ccccc1,0,1,20,-3,0
O=C(Cn1c(C(F)(F)F)nc2ccccc21)c1ccc(Cl)cc1,/,/,/,64*,/
C[C@H]1CN([C@@H](C)CO)C(=O)c2cccc(NS(=O)(=O)c3ccc(F)cc3)c2O[C@H]1CN(C)CC1CCCCC1,0,-2,-27,/,0
CCO[C@H]1OC(C(=O)N2CCN(Cc3ccc4c(c3)OCO4)CC2)=C[C@@H](C)[C@@H]1CCCO,9.2*,-3,-9,-11,0
COc1cc(C(=O)N/C(=C\c2cn(C)c3ccccc23)C(=O)NCCCO)cc(OC)c1OC,0,-2,7,6,/
CCOc1cc2c3c(c1)C(C)CC(C)(C)N3C(=O)C2=O (configuration not stated),/,/,/,104*,/
O=C(C1CCCC1)N1CC[C@H]2[C@H](CO)Nc3ccc(C#Cc4ccc(F)cc4)cc3[C@H]21,/,0,3,/,/
O=C(O)c1ccc(Cn2cnc3sc4c(c3c2=O)CCCC4)cc1,43*,0,0,0,0
CN(C)c1ccc2c(c1)[C@@H]1C[C@H](CC(=O)N3CCCCC3)O[C@H](CO)[C@@H]1O2,/,-2,6,/,1
Cn1cc(C(N)=O)c2ccccc21,0,-1,-3,/,/
O=C(NC(=S)Nc1nc(-c2ccccc2)cs1)c1cccnc1,43*,0,-4,-29,0
COc1ccc(Nc2ccccc2N)cc1,-1,-2,-24,3,37*
O=C(C[C@@H]1C=C[C@H](NC(=O)c2ccccn2)[C@@H](CO)O1)NCc1cc(F)cc(F)c1,0,0,2,-5[16.7 µM],1
COc1ccc(CCNC(=O)C(NC(=O)OCc2ccccc2)C(C)C)cc1OC (configuration not stated),0,0,0,-9,0
O=C(CN(Cc1ccccc1)S(=O)(=O)c1ccc(F)cc1)NCc1cccnc1,0,9.0*,-6,0,/
COc1ccc2[nH]c(=O)c(C(c3nnnn3CC3CCCO3)N3CCCCC3)cc2c1 (configuration not stated),43*,-1,-6,13,/
C[C@@H]1CCCCO[C@@H](CN(C)Cc2ccc(C(F)(F)F)cc2)[C@H](C)CN([C@@H](C)CO)C(=O)c2cc(NC(=O)Cc3ccccc3)ccc2O1,0,-4,/,?,0
COc1ccc2c(c1)CCc1c(C(=O)NCCc3ccc(OC)c(OC)c3)noc1-2,/,/,/,59*,/
O=C(Nc1cccc(Cl)c1)N[C@H]1CC[C@H](CCNC(=O)C2CC2)O[C@@H]1CO,0,2,-6,3[16.7 µM],0
SMILES,FGF22 binding,F508del corr,S100A4 inh HTS,HIV Env fusion,E-sel inducer
COCC(=O)N(C)C[C@H]1Oc2cc(-c3ccncc3)ccc2S(=O)(=O)N([C@H](C)CO)C[C@@H]1C,0,1,-11,-37[16.7 µM],0
CN(NC(=O)c1ccco1)c1nc2ccccc2nc1C(F)(F)F,43*,1,2,9,/
CCNc1ccc(C(=O)OCC)cc1NC(=O)c1cc(S(=O)(=O)N2CCOCC2)ccc1C,/,/,/,62*,/
O=C(CCCc1nc(-c2ccc(Cl)cc2)no1)Nc1cccnc1,/,/,/,61*,-1
CCOc1cccc2sc(N(CCCN(C)C)C(=O)c3ccc(S(=O)(=O)N(C)c4ccccc4)cc3)nc12,44*,4,1,-18,1
C[C@@H]1CCCCO[C@H](CN(C)Cc2ccc(Cl)c(Cl)c2)[C@H](C)CN([C@@H](C)CO)C(=O)c2cc(NS(=O)(=O)c3cn(C)cn3)ccc2O1,0,2,-6,7[16.7 µM],0
Cc1c(C(=O)Nc2ccc3c(c2)OCCO3)sc2nc(-c3ccccc3)cn12,/,/,-4,57*,/
O=C(O)C[C@@H]1C=C[C@@H](NC(=O)c2ccccc2F)[C@H](CO)O1,0,-1,12,33[16.7 µM],0
COc1ccc(Oc2nc(-c3ccccc3)ncc2C(=O)O)cc1,43*,1,-2,1,/
COc1ccc(S(=O)(=O)N(C)C[C@@H]2Oc3ccc(NC(=O)Cn4cnnn4)cc3CC(=O)N([C@H](C)CO)C[C@@H]2C)cc1,0,0,18,90*[16.7 µM],-4
O=C(c1cnccn1)N1CC(=O)N2[C@H](CO)[C@H](c3ccc(C#CC4CCCC4)cc3)[C@H]2C1,/,-3,6,8[16.7 µM],-1
CC1(C(=O)NS(=O)(=O)Cc2cccc(Cl)c2)CCN1C(=O)c1cccc(F)c1 (configuration not stated),0,1,0,-5,0
COc1ccc(NC(=O)Nc2cccc3c2O[C@H](CN(C)Cc2ccc4c(c2)OCO4)[C@@H](C)CN([C@@H](C)CO)C3=O)cc1,0,2,118*,2[16.7 µM],0
COc1cc(-c2nc(CN3CCN(c4ncccn4)CC3)c(C)o2)ccc1F,43*,2,-3,9,0
O=C(c1cc2cc(C(F)(F)F)ccc2s1)N1CCOCC1,1,0,1,5,/
COc1ccc(-c2ccc([C@H]3[C@@H](CO)N4C(=O)CNC[C@H]34)cc2)cc1,/,-3,0,/,0
C[C@H](CO)N1C[C@H](C)[C@@H](CN(C)Cc2ccncc2)Oc2ccc(NS(C)(=O)=O)cc2CC1=O,0,1,4,7[16.7 µM],-4
C[C@H](CO)N1C[C@H](C)[C@H](CN(C)C)OCc2cn(nn2)CCCC1=O,/,2,/,/,0
C[C@H]1CN([C@@H](C)CO)C(=O)c2cc(-c3ccccc3F)cnc2O[C@H]1CN(C)Cc1cccc(C(=O)O)c1,1,1,-1,-34[16.7 µM],0
CC(C)NC(=O)N(C)C[C@@H]1Oc2ccc(NC(=O)Cn3cnnn3)cc2CC(=O)N([C@@H](C)CO)C[C@H]1C,0,-1,1,-2[16.7 µM],66*
NC(=O)C(c1ccc(Cl)cc1)c1ncc(C(F)(F)F)cc1Cl (configuration not stated),/,/,/,-7,/
CCOC(=O)C1=C(c2ccccc2)c2ccccc2N(S(=O)(=O)C(F)(F)F)C1C(=O)OCC (configuration not stated),0,-1,-1,60*,/
